Screening results: PubChem, The Scripps Research Institute Molecular Screening Center
CHO parental Ca: counter-screen: ATP calcium response change in parental CHO cells | 330,000 tested, 0.63% active | AID 463079 | inhibition, % at 5.6 µM | parental CHO-K1, ATP-induced calcium, Fluo-8 fluorescence;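 active means inhibition above that plate's mean sample inhibition plus 3 SD, cut at about 26% in these data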;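 further: 0% = ATP-challenged DMSO wells and 100% = DMSO wells without ATP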
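Measured by: calcium-sensitive Fluo-8 fluorescence / Test system: CHO parental line / Controls: ATP-challenged DMSO wells low, unchallenged DMSO wells high / Measure: % inhibition / Compound: single nominal dose of 5.6 µM per compound / Replicates: single well per compound, no replicates / Reagent: ATP as calcium-mobilizing challenge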
TAAR1 antagonist: antagonists of human TAAR1; Q96RJ0; 360,000 tested, 1.5% active; inhibition, % at 3 µM; AID 624466; CHO RD-HGA16 TAAR1, Fluo-8 calcium fluorescence, antagonist;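 active means inhibition above a per-plate cutoff, the mean inhibition of test compounds on that plate plus 3 SD, cut at about 49% in these data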;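 further: 0% = DMSO plus EC80 beta-PEA response and 100% = DMSO alone without agonist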
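System: RD-HGA16 CHO cells with stable hTAAR1 and Gα16 | Probe or stimulus: EC80 β-phenethylamine stimulus | Dosing: 3 µM, single point | Times: Dye loading 75 min at 37 °C, then 30 min room temperature | Measured by: Fluo-8 calcium-sensitive fluorescence | Read-out basis: % inhibition of agonist calcium response | Replicates: n of 1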
OX1R antag-1: OX1R (human) antagonism; O43613; OX1R-expressing cells, FRET antagonist read-out; inhibition, % at 6.6 µM; 330,000 tested, 1.8% active; AID 485270; in the data active means inhibition mostly above about 38%, no sharp cut-off; inactive means mostly below about 40%;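 further: 0% = agonist challenge alone and 100% = reference antagonist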
Target sequence (O43613 whole entry, looked up): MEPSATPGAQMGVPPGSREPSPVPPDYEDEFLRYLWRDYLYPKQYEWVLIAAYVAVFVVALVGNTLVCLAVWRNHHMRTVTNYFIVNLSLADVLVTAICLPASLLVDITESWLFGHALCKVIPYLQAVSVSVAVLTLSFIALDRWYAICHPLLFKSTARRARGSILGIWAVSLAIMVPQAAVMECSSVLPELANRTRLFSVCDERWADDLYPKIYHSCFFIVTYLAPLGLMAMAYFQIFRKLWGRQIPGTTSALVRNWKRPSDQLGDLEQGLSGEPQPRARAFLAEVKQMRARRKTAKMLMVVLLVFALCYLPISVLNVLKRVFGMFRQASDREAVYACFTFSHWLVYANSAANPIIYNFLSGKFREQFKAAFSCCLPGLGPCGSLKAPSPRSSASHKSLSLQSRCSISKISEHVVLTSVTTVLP
OX1R antag-2: antagonists of human orexin 1 receptor; O43613; inhibition, % at 5 µM; CHO/OX1R cells, Fluo-8 calcium fluorescence, orexin A; AID 434989; 330,000 tested, 0.43% active;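 active means inhibition above its plate's threshold, mean inhibition of all tested compounds on the plate plus 3 SD, cut at about 37% in these data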;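 further: 0% = orexin A challenge wells and 100% = SB-334867-A antagonist wells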
TAAR1 agonist: human TAAR1 agonism. AID 624467. Q96RJ0. 360,000 tested, 0.99% active. CHO RD-HGA16 TAAR1, Fluo-8 calcium fluorescence; vehicle wells 0%, saturating PEA agonist 100%. activation, % at 3 µM;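 active means activation above the mean activation of all test compounds in the run plus 3 SD, cut at about 38% in these data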
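System: CHO-derived RD-HGA16 cells with stable Gα16 and human TAAR1. Times: 17-24 h plating, Fluo-8 75 min 37 °C, 30 min RT. Measured by: calcium-sensitive Fluo-8 signal, excitation 470-495, emission 515-575 nm. Read-out basis: % activation relative to PEA EC100 response. Control set: DMSO and PEA EC100. Repeats: no replicates (n 1).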
OX1R HTRF confirm: confirmation of human orexin 1 receptor antagonists, HTRF format; inhibition, % at 6.6 µM; shares compounds with OX1R antag-1; AID 492964; 1,800 tested, 49% active; OX1R-expressing cells, HTRF antagonist assay; in the data active means inhibition above about 55%;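 further: CHO cells expressing OX1R stimulated with orexin A at about EC80; 0% = agonist challenge alone and 100% = reference antagonist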
CHO-K1 HTRF cnt: counter-screen: parental CHO-K1 HTRF response; AID 493232; parental CHO-K1 cells, HTRF counterscreen; shares compounds with OX1R antag-1; 1,800 tested, 48% active; inhibition, % at 6.6 µM; in the data active means inhibition above about 17%;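 further: 0% = agonist challenge with vehicle and 100% = vehicle alone without agonist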
The depositor's hits bear a star. Only some compounds are listed: those with a hit (about 3.9% of all), similar ones and a draw of the others.

CCC(=O)Nc1ccc2c(c1)C(=O)N(C)C2=O was read as CHO parental Ca 1.5, TAAR1 antagonist -9.9, OX1R antag-1 24.0, OX1R antag-2 -22.6 and TAAR1 agonist 3.2.
CCS(=O)(=O)c1ccc(Sc2nncn2C)c([N+](=O)[O-])c1 was read as CHO parental Ca -2.2, TAAR1 antagonist -7.2, OX1R antag-1 96.4*, OX1R antag-2 -1.0, TAAR1 agonist 3.7, OX1R HTRF confirm 32.3 and CHO-K1 HTRF cnt 50.9*.
`CC(C)Oc1ccc(F)cc1-c1cc(C(=O)NCc2ccc(F)cc2)[nH]n1` gave TAAR1 antagonist 43.9 and TAAR1 agonist 2.1.
`CCN(CC(=O)NC(C)(C)C)C(=O)CCl` gave CHO parental Ca 11.9, TAAR1 antagonist -6.3, OX1R antag-1 22.5, OX1R antag-2 15.3 and TAAR1 agonist 3.8.
Brc1cccc(-c2nnc(SCc3nc4ccccc4[nH]3)o2)c1 was read as CHO parental Ca -13.8, TAAR1 antagonist -0.2, OX1R antag-1 79.5*, OX1R antag-2 -3.1, TAAR1 agonist 8.4, OX1R HTRF confirm 27.6 and CHO-K1 HTRF cnt -0.2.
Cc1ccc(NC(=O)c2cc(-c3ccc(C)c(C)c3O)n[nH]2)cc1C was read as CHO parental Ca 1.0, TAAR1 antagonist 13.1, OX1R antag-1 14.2, OX1R antag-2 -8.3 and TAAR1 agonist 0.7.
Cc1ccsc1C(=O)N1CCC1(C)C(=O)NCCC#N (stereo not given) was read as TAAR1 antagonist -18.0 and TAAR1 agonist 4.6.
`COC(=O)c1ccc2nc(-c3cccc(Cl)c3)c(Cc3ccccc3C(F)(F)F)n2c1` gave TAAR1 antagonist -19.1 and TAAR1 agonist 0.1.
Screening O=C1C(Cl)=C(Nc2ccccc2)C(=O)c2ccccc21 returned CHO parental Ca 24.1, TAAR1 antagonist 1.5, OX1R antag-1 39.9, OX1R antag-2 17.6 and TAAR1 agonist -2.7.
`COc1cccc(CNC(=O)[C@H]2CCCN2C(=O)[C@H]2CCCN2S(=O)(=O)c2cccc(C)c2)c1` gave TAAR1 antagonist 3.2 and TAAR1 agonist -0.7.
For C[C@H]1CN(S(=O)(=O)c2c(F)cccc2F)CCN1S(=O)(=O)c1ccc2c(c1)OCCO2 the results were CHO parental Ca -1.2, TAAR1 antagonist 22.0, OX1R antag-1 9.1, OX1R antag-2 -11.4 and TAAR1 agonist 4.0.
COc1ccc(C(=O)/C=C/Nc2ccc(NC(C)=O)cc2)cc1OC was read as CHO parental Ca -18.0, TAAR1 antagonist 4.0, OX1R antag-1 14.2, OX1R antag-2 -13.9 and TAAR1 agonist 3.1.
For COC(=O)C1=C(C)NC(=O)NC1c1ccc(-c2ccc(Cl)cc2)o1 (stereo not given) the results were CHO parental Ca -10.5, TAAR1 antagonist 0.2, OX1R antag-1 14.1, OX1R antag-2 -33.2 and TAAR1 agonist 4.8.
Screening CCOc1ccc(NC(=O)CNS(=O)(=O)c2c(C)cc(C)cc2C)cc1 returned CHO parental Ca -28.8, TAAR1 antagonist -17.9, OX1R antag-1 82.4*, OX1R antag-2 -2.8, TAAR1 agonist -0.9, OX1R HTRF confirm 61.9* and CHO-K1 HTRF cnt 0.0.
For COC(=O)c1cc2c(c3c4ccccc4n(S(=O)(=O)c4ccc(OC)cc4)c13)C(=O)N(Cc1ccco1)C2 the results were TAAR1 antagonist -27.4 and TAAR1 agonist -0.4.
Screening Cc1nc2ccc([N+](=O)[O-])cc2nc1C returned CHO parental Ca -3.6, TAAR1 antagonist -26.9, OX1R antag-1 111.5*, OX1R antag-2 3.7, TAAR1 agonist 3.1, OX1R HTRF confirm 68.5* and CHO-K1 HTRF cnt 80.6*.
For CCOC(=O)c1ccc([N+](=O)[O-])cc1NC(C)=O the results were CHO parental Ca -4.9, TAAR1 antagonist -12.2, OX1R antag-1 82.8*, OX1R antag-2 2.4, TAAR1 agonist -1.1, OX1R HTRF confirm 35.0 and CHO-K1 HTRF cnt 43.7*.
Screening COC(=O)c1nc(C(=O)OC)c(C(=O)OC)nc1C(=O)OC returned CHO parental Ca -12.3, TAAR1 antagonist 0.9, OX1R antag-1 101.8*, OX1R antag-2 -10.1, TAAR1 agonist 6.2, OX1R HTRF confirm 48.8 and CHO-K1 HTRF cnt 22.0*.
`CCOC(=O)c1cnc(SCC(=O)Nc2ccc(NC(=O)CC)c(OC)c2)nc1N` gave CHO parental Ca -17.3, TAAR1 antagonist -0.8, OX1R antag-1 1.5, OX1R antag-2 -21.1 and TAAR1 agonist -1.1.
Screening N#Cc1cc([N+](=O)[O-])cnc1N(CCO)CCO returned CHO parental Ca -2.0, TAAR1 antagonist 1.1, OX1R antag-1 82.4*, OX1R antag-2 -12.8, TAAR1 agonist 0.1, OX1R HTRF confirm 34.1 and CHO-K1 HTRF cnt 21.8*.
Screening Cc1cccc(N2CCN(C(=O)c3ccc(NS(=O)(=O)c4c(C)noc4C)cc3)CC2)c1C returned CHO parental Ca -16.9, TAAR1 antagonist 14.6, OX1R antag-1 23.6, OX1R antag-2 -13.1 and TAAR1 agonist -0.8.
Screening O=C(c1ccccc1NS(=O)(=O)c1cccc([N+](=O)[O-])c1)N1CCCC1 returned CHO parental Ca -10.7, TAAR1 antagonist -4.8, OX1R antag-1 77.9*, OX1R antag-2 -0.1, TAAR1 agonist -0.1, OX1R HTRF confirm 20.3 and CHO-K1 HTRF cnt 6.7.
For C[C@@H]1COc2cc(NCCO)ccc2S(=O)(=O)N1 the results were TAAR1 antagonist 9.4 and TAAR1 agonist 2.1.
Screening COc1ccc(OCC(=O)N2CCN(S(=O)(=O)c3ccccc3[N+](=O)[O-])CC2)cc1 returned CHO parental Ca -19.1, TAAR1 antagonist 3.1, OX1R antag-1 17.5, OX1R antag-2 -33.0 and TAAR1 agonist 3.6.
`COc1cc(C[C@@H](C)[C@@H](C)Cc2ccc(O)c(OC)c2)ccc1O` gave CHO parental Ca 9.8, TAAR1 antagonist 35.2, OX1R antag-1 3.8, OX1R antag-2 9.7 and TAAR1 agonist 13.6.
CN(CCO)c1cc(N2CCN(C(=O)c3ccco3)CC2)c2nonc2c1[N+](=O)[O-] was read as CHO parental Ca 3.0, TAAR1 antagonist -5.6, OX1R antag-1 106.9*, OX1R antag-2 1.6, TAAR1 agonist -0.1, OX1R HTRF confirm 43.5 and CHO-K1 HTRF cnt 48.4*.
O=C(CSc1ccc(-c2cccc([N+](=O)[O-])c2)nn1)N1CCCCCC1 was read as CHO parental Ca -16.6, TAAR1 antagonist -28.8, OX1R antag-1 17.2, OX1R antag-2 -28.6 and TAAR1 agonist 8.4.
For Cc1nc2ccc([N+](=O)[O-])cc2s1 the results were CHO parental Ca -5.6, TAAR1 antagonist 12.0, OX1R antag-1 31.7, OX1R antag-2 -15.9 and TAAR1 agonist 7.4.
